According to ChEMBL document CHEMBL1124270, “Quinolone antibacterial agents. Synthesis and structure-activity relationships of 8-substituted quinoline-3-carboxylic acids and 1,8-naphthyridine-3-carboxylic acids” (1988):
Converted amounts (≈) assume the structure as drawn.

Columns and labels:
Format in all cases: functional
Escherichia coli [1] = test: Minimum inhibitory concentration against Escherichia coli H560 in vitro.
Escherichia coli [2] = test: Minimum concentration needed to produce linear DNA at an intensity relative to oxolinic at 10 ug/mL in Escherichia coli H560 in vitro.
Procedure, shortened: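 DNA gyrase cleavage test, run as previously described: end point is the lowest drug level (µg/mL) that yields linear DNA at a band intensity matching oxolinic acid at 10 µg/mL. Values come from duplicate or triplicate experiments and are stated as accurate to ±50%.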

Providencia rettgeri = test: Minimum inhibitory concentration against Providencia rettgeri H1771 in vitro.
Klebsiella pneumoniae = test: Minimum inhibitory concentration against Klebsiella pneumoniae MGH-2 in vitro.
Enterococcus faecalis = test: Minimum inhibitory concentration against Streptococcus faecalis MGH-2 in vitro.
Mus musculus [3] = test: In vivo potency against Escherichia coli vogel using mouse protection assay when given subcutaneously; settings: sc, read-out: PD50
Enterobacter cloacae = test: Minimum inhibitory concentration against Enterobacter cloacae HA 2646 in vitro.
Mus musculus [4] = test: In vivo potency against Escherichia coli vogel using mouse protection assay when given perorally; settings: po, read-out: PD50
Staphylococcus aureus [5] = test: Minimum inhibitory concentration against Staphylococcus aureus H228 in vitro.
Streptococcus pneumoniae = test: Minimum inhibitory concentration against Streptococcus pneumoniae SV-1 in vitro.
Escherichia coli [6] = test: Minimum inhibitory concentration against Escherichia coli vogel in vitro.
Staphylococcus aureus [7] = test: Minimum inhibitory concentration against Staphylococcus aureus UC-76 in vitro.
Streptococcus pyogenes = test: Minimum inhibitory concentration against Streptococcus pyogenes C203 in vitro.
Pseudomonas aeruginosa = test: Minimum inhibitory concentration against Pseudomonas aeruginosa UI-18 in vitro.

Compound	MIC (Escherichia coli [1])	DNA cleavage conc (gyrase) (Escherichia coli [2])	MIC (Providencia rettgeri)	MIC (Klebsiella pneumoniae)	MIC (Enterococcus faecalis)	ED50 (Mus musculus [3])	MIC (Enterobacter cloacae)	ED50 (Mus musculus [4])	MIC (Staphylococcus aureus [5])	MIC (Streptococcus pneumoniae)	MIC (Escherichia coli [6])	MIC (Staphylococcus aureus [7])	MIC (Streptococcus pyogenes)	MIC (Pseudomonas aeruginosa)
CCNCC1CCN(c2c(F)cc3c(=O)c(C(=O)O)cn4c3c2OCC4C)C1 (stereo unspecified)	0.05 µg/mL (≈ 0.128 µM)	0.5 µg/mL	0.8 µg/mL (≈ 2.05 µM)	0.4 µg/mL (≈ 1.03 µM)	0.1 µg/mL (≈ 0.257 µM)	11 mg/kg	0.2 µg/mL (≈ 0.514 µM)	> 100 mg/kg	0.2 µg/mL (≈ 0.514 µM)	0.05 µg/mL (≈ 0.128 µM)	0.1 µg/mL (≈ 0.257 µM)	0.025 µg/mL (≈ 0.0642 µM)	0.05 µg/mL (≈ 0.128 µM)	0.8 µg/mL (≈ 2.05 µM)
CNCC1CCN(c2c(F)cc3c(=O)c(C(=O)O)cn(C4CC4)c3c2N)C1.Cl (stereo unspecified)	1.6 µg/mL	5 µg/mL	6.3 µg/mL	3.1 µg/mL	1.6 µg/mL		3.1 µg/mL		1.6 µg/mL	1.6 µg/mL	0.8 µg/mL	0.2 µg/mL	0.4 µg/mL	6.3 µg/mL
CC(C)NCC1CCN(c2c(F)cc3c(=O)c(C(=O)O)cn4c3c2OCC4C)C1 (stereo unspecified)	0.4 µg/mL (≈ 0.991 µM)		3.1 µg/mL (≈ 7.68 µM)	0.8 µg/mL (≈ 1.98 µM)	0.05 µg/mL (≈ 0.124 µM)	2 mg/kg	0.4 µg/mL (≈ 0.991 µM)	8 mg/kg	0.05 µg/mL (≈ 0.124 µM)	0.05 µg/mL (≈ 0.124 µM)	0.2 µg/mL (≈ 0.496 µM)	0.4 µg/mL (≈ 0.991 µM)	0.2 µg/mL (≈ 0.496 µM)	0.2 µg/mL (≈ 0.496 µM)
Cl.Nc1c(N2CCC(N)C2)c(F)cc2c(=O)c(C(=O)O)cn(C3CC3)c12 (stereo unspecified)	0.1 µg/mL	18 µg/mL	0.8 µg/mL	0.4 µg/mL	3.1 µg/mL	6 mg/kg	0.2 µg/mL	50 mg/kg	3.1 µg/mL	3.1 µg/mL	0.4 µg/mL	0.4 µg/mL	3.1 µg/mL	1.6 µg/mL
CC1COc2c(N3CCC(CN(C)C)C3)c(F)cc3c(=O)c(C(=O)O)cn1c23.Cl (stereo unspecified)	0.2 µg/mL	1 µg/mL	0.8 µg/mL	0.4 µg/mL	0.4 µg/mL		0.4 µg/mL		0.2 µg/mL	0.05 µg/mL	0.2 µg/mL	0.05 µg/mL	0.05 µg/mL	3.1 µg/mL
Cl.O=C(O)c1cn(C2CC2)c2c([N+](=O)[O-])c(N3CCNCC3)c(F)cc2c1=O	0.4 µg/mL		3.1 µg/mL	0.8 µg/mL	6.3 µg/mL	3 mg/kg	0.2 µg/mL	10 mg/kg	1.6 µg/mL	12.5 µg/mL	0.2 µg/mL	0.4 µg/mL	12.5 µg/mL	1.6 µg/mL
CC1COc2c(N3CCC(CN)C3)c(F)cc3c(=O)c(C(=O)O)cn1c23 (stereo unspecified)	0.05 µg/mL (≈ 0.138 µM)	0.5 µg/mL	0.8 µg/mL (≈ 2.21 µM)	0.4 µg/mL (≈ 1.11 µM)	0.1 µg/mL (≈ 0.277 µM)		0.2 µg/mL (≈ 0.553 µM)	> 100 mg/kg	0.2 µg/mL (≈ 0.553 µM)	0.025 µg/mL (≈ 0.0692 µM)	0.2 µg/mL (≈ 0.553 µM)	0.05 µg/mL (≈ 0.138 µM)	0.025 µg/mL (≈ 0.0692 µM)	1.6 µg/mL (≈ 4.43 µM)
CNCC1CCN(c2cc3c(cc2F)c(=O)c(C(=O)O)cn3C2CC2)C1 (stereo unspecified)	0.1 µg/mL (≈ 0.278 µM)	0.5 µg/mL	0.4 µg/mL (≈ 1.11 µM)	0.2 µg/mL (≈ 0.556 µM)	0.1 µg/mL (≈ 0.278 µM)		0.2 µg/mL (≈ 0.556 µM)	35 mg/kg	0.2 µg/mL (≈ 0.556 µM)	0.05 µg/mL (≈ 0.139 µM)	0.1 µg/mL (≈ 0.278 µM)	0.025 µg/mL (≈ 0.0696 µM)	0.05 µg/mL (≈ 0.139 µM)	0.8 µg/mL (≈ 2.23 µM)
CCNCC1CCN(c2c(F)cc3c(=O)c(C(=O)O)cn(C4CC4)c3c2Cl)C1 (stereo unspecified)	0.025 µg/mL (≈ 0.0613 µM)	0.1 µg/mL	0.2 µg/mL (≈ 0.49 µM)	0.1 µg/mL (≈ 0.245 µM)	0.013 µg/mL (≈ 0.0319 µM)		0.05 µg/mL (≈ 0.123 µM)		0.013 µg/mL (≈ 0.0319 µM)	0.003 µg/mL (≈ 0.00736 µM)	0.05 µg/mL (≈ 0.123 µM)	0.003 µg/mL (≈ 0.00736 µM)	0.006 µg/mL (≈ 0.0147 µM)	0.8 µg/mL (≈ 1.96 µM)
